Experimental data: ChEMBL document CHEMBL1649455, “Antimicrobial susceptibility and mechanisms of resistance in Shigella and Salmonella isolates from children under five years of age with diarrhea in rural Mozambique” (2009)

How the values were obtained:
[1] = tested on: Shigella flexneri; test: Antimicrobial activity against Shigella flexneri assessed as resistant isolates by disk diffusion method; format: functional
Summary of the method: (§1)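 Isolates came from rectal swabs of children under five seen at MDH between July 2001 and July 2003. There were 109 Shigella and 40 Salmonella. Swabs were cultured on MacConkey, Salmonella-Shigella and XLD agars. Identity was confirmed biochemically and by API-20E. Shigella serogroups were assigned by slide agglutination. Salmonella serotypes were assigned with somatic and flagellar antisera.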

[2] = tested on: Shigella sonnei; test: Antimicrobial activity against Shigella sonnei assessed as resistant isolates by disk diffusion method; format: functional; summary of the method: as §1
[3] = Antimicrobial activity against Salmonella enterica serovar Infantis assessed as resistant isolates by disk diffusion method; format: functional, Salmonella enterica subsp. enterica serovar Infantis; summary of the method: as §1
[4] = tested on: Salmonella typhimurium; test: Antimicrobial activity against Salmonella enterica serovar Typhimurium assessed as resistant isolates by disk diffusion method; format: functional, Salmonella enterica subsp. enterica serovar Typhimurium; summary of the method: as §1
[5] = Antimicrobial activity against Salmonella enterica serovar Virchow assessed as resistant isolates by disk diffusion method; format: functional, Salmonella enterica subsp. enterica serovar Virchow; summary of the method: as §1
[6] = tested on: Salmonella enterica; test: Antimicrobial activity against Salmonella enterica clinical isolates assessed as resistant isolates by disk diffusion method; format: functional; summary of the method: as §1
[7] = tested on: Shigella flexneri; test: Antimicrobial activity against Shigella flexneri harboring oxa-1-like gene assessed as resistant isolates by disk diffusion method; format: functional
Summary of the method: (§2)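 Resistance genes were sought by PCR in isolates fully resistant to the matching antibiotic. One colony was boiled 10 min in water to make template. PCR used […] each primer, 0.4 mM dNTPs and Taq, for 30 cycles of 94°C 1 min, primer-specific annealing 1 min and 72°C 1 min, then 72°C for 10 min. Products were run on 1.5% agarose gels with ethidium bromide.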

[8] = tested on: Shigella flexneri; test: Antimicrobial activity against Shigella flexneri harboring oxa-2-like gene assessed as resistant isolates by disk diffusion method; format: functional; summary of the method: as §2
[9] = tested on: Shigella flexneri; test: Antimicrobial activity against Shigella flexneri harboring oxa-5-like gene assessed as resistant isolates by disk diffusion method; format: functional; summary of the method: as §2
[10] = tested on: Shigella flexneri; test: Antimicrobial activity against Shigella flexneri harboring tem-like gene assessed as resistant isolates by disk diffusion method; format: functional
[11] = tested on: Shigella flexneri; test: Antimicrobial activity against Shigella flexneri harboring shv-like gene assessed as resistant isolates by disk diffusion method; format: functional
[12] = tested on: Shigella flexneri; test: Antimicrobial activity against Shigella flexneri harboring carb-like gene assessed as resistant isolates by disk diffusion method; format: functional; summary of the method: as §2
[13] = tested on: Salmonella sp.; test: Antimicrobial activity against Salmonella spp. harboring oxa-1-like gene assessed as resistant isolates by disk diffusion method; format: functional; summary of the method: as §2
[14] = tested on: Salmonella sp.; test: Antimicrobial activity against Salmonella spp. harboring oxa-2-like gene assessed as resistant isolates by disk diffusion method; format: functional
[15] = tested on: Salmonella sp.; test: Antimicrobial activity against Salmonella spp. harboring oxa-5-like gene assessed as resistant isolates by disk diffusion method; format: functional; summary of the method: as §2
[16] = tested on: Salmonella sp.; test: Antimicrobial activity against Salmonella spp. harboring tem-like gene assessed as resistant isolates by disk diffusion method; format: functional
[17] = tested on: Salmonella sp.; test: Antimicrobial activity against Salmonella spp. harboring shv-like gene assessed as resistant isolates by disk diffusion method; format: functional; summary of the method: as §2
[18] = tested on: Salmonella sp.; test: Antimicrobial activity against Salmonella spp. harboring carb-like gene assessed as resistant isolates by disk diffusion method; format: functional; summary of the method: as §2
[19] = tested on: Shigella flexneri; test: Antimicrobial activity against Shigella flexneri harboring cmlA-like gene assessed as resistant isolates by disk diffusion method; format: functional
[20] = tested on: Shigella flexneri; test: Antimicrobial activity against Shigella flexneri harboring floR-like gene assessed as resistant isolates by disk diffusion method; format: functional; summary of the method: as §2
[21] = tested on: Shigella flexneri; test: Antimicrobial activity against Shigella flexneri harboring CAT gene assessed as resistant isolates by disk diffusion method; format: functional
[22] = tested on: Salmonella sp.; test: Antimicrobial activity against Salmonella spp. harboring cmlA-like gene assessed as resistant isolates by disk diffusion method; format: functional
[23] = tested on: Salmonella sp.; test: Antimicrobial activity against Salmonella spp. harboring floR-like gene assessed as resistant isolates by disk diffusion method; format: functional
[24] = tested on: Salmonella sp.; test: Antimicrobial activity against Salmonella spp. harboring CAT gene assessed as resistant isolates by disk diffusion method; format: functional
[25] = tested on: Shigella flexneri; test: Antimicrobial activity against Shigella flexneri harboring tetA gene assessed as resistant isolates by disk diffusion method; format: functional
[26] = tested on: Shigella flexneri; test: Antimicrobial activity against Shigella flexneri harboring tetB gene assessed as resistant isolates by disk diffusion method; format: functional
[27] = tested on: Shigella flexneri; test: Antimicrobial activity against Shigella flexneri harboring tetG gene assessed as resistant isolates by disk diffusion method; format: functional; summary of the method: as §2
[28] = tested on: Shigella sonnei; test: Antimicrobial activity against Shigella sonnei harboring tetA gene assessed as resistant isolates by disk diffusion method; format: functional
[29] = tested on: Shigella sonnei; test: Antimicrobial activity against Shigella sonnei harboring tetB gene assessed as resistant isolates by disk diffusion method; format: functional; summary of the method: as §2
[30] = tested on: Shigella sonnei; test: Antimicrobial activity against Shigella sonnei harboring tetG gene assessed as resistant isolates by disk diffusion method; format: functional; summary of the method: as §2
[31] = tested on: Salmonella sp.; test: Antimicrobial activity against Salmonella spp. harboring tetA gene assessed as resistant isolates by disk diffusion method; format: functional
[32] = tested on: Salmonella sp.; test: Antimicrobial activity against Salmonella spp. harboring tetB gene assessed as resistant isolates by disk diffusion method; format: functional
[33] = tested on: Salmonella sp.; test: Antimicrobial activity against Salmonella spp. harboring tetG gene assessed as resistant isolates by disk diffusion method; format: functional

Which Activity [1] does the source give for CC1(C)S[C@@H]2[C@H](NC(=O)[C@H](N)c3ccccc3)C(=O)N2[C@H]1C(=O)O [AMPICILLIN] here?
The Activity was 66%.

What about the Activity [2] of the same compound?
Its Activity is 0%.

What about the Activity [3] of the same compound?
Its Activity is 0%.

What about the Activity [4] of the same compound?
The Activity was 67%.

And the Activity [5]?
Its Activity is 0%.

What about the Activity [6] of the same compound?
Its Activity is 25%.

What about the Activity [7] of the same compound?
Its Activity is 90%.

And the Activity [8]?
Its Activity is 5%.

And the Activity [9]?
Its Activity is 2%.

What about the Activity [10] of the same compound?
The Activity was 5%.

And the Activity [11]?
The Activity was 2%.

What about the Activity [12] of the same compound?
Its Activity is 0%.

What about the Activity [13] of the same compound?
The Activity was 0%.

And the Activity [14]?
Its Activity is 0%.

What about the Activity [15] of the same compound?
Its Activity is 20%.

What about the Activity [16] of the same compound?
The Activity was 70%.

What about the Activity [17] of the same compound?
The Activity was 0%.

What about the Activity [18] of the same compound?
Its Activity is 0%.

Which results are given for O=C(N[C@H](CO)[C@H](O)c1ccc([N+](=O)[O-])cc1)C(Cl)Cl [CHLORAMPHENICOL]?
Activity [1]: 61%; Activity [2]: 0%; Activity [3]: 0%; Activity [4]: 22%; Activity [5]: 0%; Activity [6]: 25%; Activity [19]: 2%; Activity [20]: 0%; Activity [21]: 89%; Activity [22]: 33%; Activity [23]: 83%; Activity [24]: 67%

For CN(C)[C@@H]1C(O)=C(C(N)=O)C(=O)[C@@]2(O)C(O)=C3C(=O)c4c(O)cccc4[C@@](C)(O)[C@H]3C[C@@H]12 [TETRACYCLINE], which Activity [1] is on record?
Its Activity is 64%.

And the Activity [2]?
Its Activity is 93%.

And the Activity [3]?
The Activity was 0%.

And the Activity [4]?
Its Activity is 0%.

And the Activity [5]?
The Activity was 0%.

And the Activity [6]?
The Activity was 25%.

And the Activity [25]?
Its Activity is 2%.

What about the Activity [26] of the same compound?
The Activity was 98%.

What about the Activity [27] of the same compound?
Its Activity is 22%.

What about the Activity [28] of the same compound?
Its Activity is 71%.

And the Activity [29]?
Its Activity is 0%.

What about the Activity [30] of the same compound?
The Activity was 36%.

What about the Activity [31] of the same compound?
Its Activity is 33%.

And the Activity [32]?
The Activity was 0%.

And the Activity [33]?
Its Activity is 0%.
